Data on 50 compounds can be found in ChEMBL document CHEMBL5029174, “Discovery of structurally distinct tricyclic M4 positive allosteric modulator (PAM) chemotypes - Part 2” (Bioorg Med Chem Lett, 2021).

Series [1] deals with T1, Muscarinic acetylcholine receptor M4 (Homo sapiens) (UniProt P08173).
T1 sequence (whole entry): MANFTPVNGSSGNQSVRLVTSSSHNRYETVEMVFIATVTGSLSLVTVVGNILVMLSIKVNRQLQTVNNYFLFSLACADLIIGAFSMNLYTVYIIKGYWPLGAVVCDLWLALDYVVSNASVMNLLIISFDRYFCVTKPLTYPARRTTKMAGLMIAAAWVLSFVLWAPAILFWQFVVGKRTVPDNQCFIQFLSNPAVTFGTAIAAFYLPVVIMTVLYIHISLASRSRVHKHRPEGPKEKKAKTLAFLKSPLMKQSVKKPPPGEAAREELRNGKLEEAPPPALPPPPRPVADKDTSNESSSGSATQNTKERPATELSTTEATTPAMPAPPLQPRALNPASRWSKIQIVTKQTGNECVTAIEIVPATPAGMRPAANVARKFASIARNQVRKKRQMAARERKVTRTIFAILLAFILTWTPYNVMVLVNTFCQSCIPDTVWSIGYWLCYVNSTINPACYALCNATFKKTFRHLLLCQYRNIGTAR
Put plainly: Positive allosteric modulation of human muscarinic acetylcholine M4/Gqi5 receptor expressed in CHO cells in presence of acetylcholine at EC20 concentration by calcium mobilization assay relative to control. It is filed as functional, cell-based. In a few lines: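 CHO cells stably expressing human M4 with a chimeric Gq protein were tested by calcium mobilization in the presence of an EC20 fixed concentration of acetylcholine. EC50 values come from concentration-response curves. Efficacy is given as % of the maximal acetylcholine response. Each value is n = 1 independent experiment run in triplicate.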
On the technique in general: A change in cytosolic calcium serves as a functional read-out for many receptors and channels.

The target in series [2] is T2, Muscarinic acetylcholine receptor M4 (Homo sapiens, UniProt P08173).
T2 sequence (P08173 whole entry): T1 sequence (whole entry)
Put plainly: Positive allosteric modulation of human muscarinic acetylcholine M4/Gqi5 receptor expressed in CHO cells in presence of acetylcholine at EC20 concentration by calcium mobilization assay. It is filed as functional, cell-based.

Series [3] is described as follows: Brain to plasma partition coefficient, Kp of the compound in Sprague-Dawley rat at 0.2 mg/kg, iv measured at […]. In kind it is ADME, organism-based. As to conditions: time 0.25 hrs; call rule not given here.
A short description of series [4]: Intrinsic clearance in human liver microsomes. Conditions: read-out: CLH. In general terms: Liver microsomes are a subcellular fraction often used to study metabolism.
Series [5] is described as follows: Intrinsic clearance in rat liver microsomes. As to conditions: read-out: CLH.
[6] abbreviates: filed as positive allosteric modulator.

Where only a bound is given, the exact number is not on record here.

`Cc1cc(C)c2c(n1)sc1c(N3CC(F)(F)C3)ncnc12`: in series [1] (setting [6]), the %max was found to be 69%.
Consider `Cc1cc(C)c2c(n1)sc1c(N(C)C)nccc12`, for which the %max in series [1] (setting [6]) is 82%.
In the case of `Cc1cc(C)c2c(n1)oc1c(NCc3ccc(C(C)(C)O)cc3)ncnc12`, the EC50 entry in series [2] (cho) is listed as “Not Active”.
On to `Cc1cc(C)c2c(n1)sc1c(NCc3ncc(F)cn3)ncnc12`, for which, in series [1], the %max was 30%. Also, in series [2] (read-out: EC50), the EC50 was greater than 10000 nM.
Regarding `Cc1cc(C)c2c(n1)sc1c(NC3CN(c4ncc(C(F)(F)F)cn4)C3)ncnc12`, the %max in series [1] (setting [6]) was 52%.
For `Cc1cc(C)c2c(n1)sc1c(C)ncnc12`, the %max in series [1] (setting [6]) is 58%.
Turning to `Cc1cc(C)c2c(n1)oc1c(NC3CN(c4cc(Cl)ncc4Cl)C3)ncnc12`, the %max in series [1] (setting [6]) stood at 49%.
In the case of `Cc1cc(C)c2c(n1)sc1c(NCc3ccc(C(F)(F)F)cn3)ncnc12`, in series [2] (cho), the 50% effective concentration (EC50) entry is “Not Active”.
As for `Cc1cc(C)c2c(n1)oc1c(NC3CN(c4ncc(C(F)(F)F)cn4)C3)ncnc12`, the EC50 result in series [2] (cho) is given as “Not Active”.
Consider `Cc1cc(C)c2c(n1)sc1c(NC3CCC3)ncnc12`, for which the %max in series [1] (setting [6]) came out at 76%.
The compound `Cc1cc(C)c2c(n1)sc1c(NCc3ccc(C(C)(C)O)cc3)nccc12` had a Kp in series [3] of 2.27. Besides, the %max in series [1] (setting [6]) worked out at 101%. In addition, the figures for the predicted hepatic clearance in series [4] and in series [5] were 15 mL/min/kg and 58 mL/min/kg, respectively.
Taken in the same sequence, the figures for `Cc1cc(C)c2c(n1)sc1c(NCc3ccc(S(C)(=O)=O)cc3)ncnc12` were 0.45, 42%, 12 mL/min/kg and 50 mL/min/kg.
On to `Cc1cc(C)c2c(n1)sc1c(NCc3ccc(OC(F)F)cc3)ncnc12`, for which the %max in series [1] (setting [6]) stood at 45%. Moreover, the concentration for a half-maximal effect (EC50) in series [2] (read-out: EC50) worked out at 4010 nM.
`Cc1cc(C)c2c(n1)sc1c(N3CC4(COC4)C3)ncnc12` returned a concentration ratio (Kp) in series [3] of 4.47. Moreover, the %max in series [1] (setting [6]) stood at 84%. Also, the figures for the predicted hepatic clearance in series [4] and in series [5] were 18 mL/min/kg and 63 mL/min/kg, respectively.
`Cc1cc(C)c2c(n1)sc1c(NCc3ccc(C(C)(C)O)cc3)ncnc12`: in series [1] (setting [6]), the %max was found to be 76%.
`Cc1cc(C)c2c(n1)sc1c(NCc3ccc4sccc4c3)ncnc12`: the 50% effective concentration (EC50) result in series [2] (cho) is given as “Not Active”.
Regarding `COCC1CN(c2ncnc3c2sc2nc(C)cc(C)c23)C1`, the %max in series [1] (setting [6]) worked out at 50%.
For `Cc1cc(C)c2c(n1)sc1c(NCc3ccc(F)c(Cl)c3)ncnc12`, the EC50 entry in series [2] (cho) is given as “Not Active”.
As to `Cc1cc(C)c2c(n1)sc1c(NC3CCCC3)nccc12`, in series [1] (setting [6]), the %max came out at 71%.
Consider `Cc1cc(C)c2c(n1)sc1c(NC3CCC3)nccc12`, for which the partition ratio (Kp) in series [3] was 10.4. In addition, the %max in series [1] (setting [6]) was found to be 90%. For the same compound, the values for the predicted hepatic clearance in series [4] and in series [5] were 20 mL/min/kg and 69 mL/min/kg, respectively.
`Cc1cc(C)c2c(n1)sc1c(C3CCCCC3)ncnc12`: in series [1] (setting [6]), the %max is 71%.
Take `Cc1cc(C)c2c(n1)sc1c(NCc3ccc(C(C)(C)O)cc3F)ncnc12`: in series [1] (setting [6]), the %max amounted to 74%. In addition, the concentration for a half-maximal effect (EC50) in series [2] (read-out: EC50) worked out at 2320 nM.
In the case of `Cc1cc(C)c2c(n1)sc1c(N3CCCC3)ncnc12`, the concentration ratio (Kp) in series [3] is 5.36. The %max in series [1] (setting [6]) is 67%. For the same compound, the predicted hepatic clearance is 18 mL/min/kg in series [4] and 68 mL/min/kg in series [5].
As for `Cc1cc(C)c2c(n1)sc1c(NC3CN(c4ncc(C(F)(F)F)cn4)C3)nccc12`, in series [1] (setting [6]), the %max worked out at 80%.
For `Cc1cc(C)c2c(n1)sc1c(NCc3ccc(OC(F)(F)F)cc3)ncnc12`, the concentration for a half-maximal effect (EC50) entry in series [2] (cho) is listed as “Not Active”.
`COc1ccc(C2CC2Nc2ncnc3c2sc2nc(C)cc(C)c23)cc1` (stereo not given): the %max in series [1] (setting [6]) is 61%.
The compound `Cc1cc(C)c2c(n1)sc1c(N3CCCC3)nccc12` registered a concentration ratio (Kp) in series [3] of 37.1. Moreover, in series [1] (setting [6]), the %max was 98%. Moreover, the predicted hepatic clearance in series [4] was 19 mL/min/kg; in series [5] it was 68 mL/min/kg.
For the compound `Cc1cc(C)c2c(n1)sc1c(NCc3ccc4c(c3)COC4)ncnc12`, the %max in series [1] (setting [6]) was 41%. Moreover, in series [2] (read-out: EC50), the EC50 was determined as 1140 nM.
With `Cc1cc(C)c2c(n1)sc1c(NCc3ccc(-n4ccnc4)nc3)ncnc12`, in series [1], the %max is 34%. In addition, the EC50 in series [2] (read-out: EC50) came out at 1560 nM.
On to `Cc1cc(C)c2c(n1)sc1c(-c3nccs3)ncnc12`, for which, in series [1] (setting [6]), the %max was 62%.
On to `Cc1cc(C)c2c(n1)sc1c(NCc3ccc4c(n3)CCC4)ncnc12`, for which the %max in series [1] was found to be 30%. Moreover, the EC50 in series [2] (read-out: EC50) came to 2560 nM.
`Cc1cc(C)c2c(n1)oc1c(NC3CCC3)ncnc12`: the %max in series [1] (setting [6]) came to 44%.
Turning to `Cc1cc(C)c2c(n1)sc1c(C3CCNCC3)ncnc12`, in series [1] (setting [6]), the %max came to 44%.
On the same count and under the same terms, to `Cc1cc(C)c2c(n1)sc1c(NCc3cnc(C)nc3)ncnc12` belongs 54%.
Turning to `Cc1ccc(CNc2ncnc3c2sc2nc(C)cc(C)c23)c(F)c1`, the concentration for a half-maximal effect (EC50) entry in series [2] (cho) was “Not Active”.
`Cc1cc(C)c2c(n1)sc1c(C3CCN(CC4CC4)CC3)ncnc12`: the half-maximal effective concentration (EC50) entry in series [2] (cho) is “Not Active”.
Regarding `Cc1cc(C)c2c(n1)sc1c(N3CC4CC4C3)ncnc12` (stereo not given), in series [1] (setting [6]), the %max amounted to 75%.
On the same count and under the same terms, to `Cc1cc(C)c2c(n1)oc1c(NC3CC3)ncnc12` belongs 64%.
Turning to `Cc1cc(C)c2c(n1)sc1c(OCc3ccc(C(C)(C)O)cc3)ncnc12`, the %max in series [1] (setting [6]) is 40%. In addition, in series [2] (read-out: EC50), the EC50 was determined as 8740 nM.
On the same counts, the results for `Cc1cc(C)c2c(n1)sc1c(C3CCOCC3)ncnc12` are 99% and 152 nM.
For `Cc1cc(C)c2c(n1)oc1c(N3CCCC3)ncnc12`, in series [2] (cho), the EC50 entry is “Not Active”.
For the compound `Cc1cc(C)c2c(n1)sc1c(C3CC3)ncnc12`, in series [1] (setting [6]), the %max turned out to be 62%.
`COc1ccc(CNc2ncnc3c2oc2nc(C)cc(C)c23)cc1F`: the 50% effective concentration (EC50) result in series [2] (cho) is reported as “Not Active”.
Regarding `COc1ccc(CNc2nccc3c2sc2nc(C)cc(C)c23)cc1F`, the %max in series [1] (setting [6]) was determined as 90%.
Consider `Cc1cc(C)c2c(n1)sc1c(NC3CC(c4ccncc4)C3)ncnc12` (stereo not given), for which the %max in series [1] (setting [6]) amounted to 67%. For the same compound, the concentration for a half-maximal effect (EC50) in series [2] (read-out: EC50) was found to be 341 nM.
`Cc1cc(C)c2c(n1)sc1c(C3CCN(C(=O)C4CC4)CC3)ncnc12`: in series [1] (setting [6]), the %max was 62%.
For the compound `Cc1cc(C)c2c(n1)sc1c(NCc3ccc(CN4CCOCC4)cc3)ncnc12`, the %max in series [1] (setting [6]) is 47%. Further, the EC50 in series [2] (read-out: EC50) came out at 1110 nM.
As to `Cc1cc(C)c2c(n1)sc1c(C3CCN(c4cncc(F)c4)CC3)ncnc12`, the concentration for a half-maximal effect (EC50) entry in series [2] (cho) is on record as “Not Active”.
`Cc1cc(C)c2c(n1)sc1c(C3CCN(C(=O)C4(C)CC4)CC3)ncnc12`: the partition ratio (Kp) in series [3] is on record as 0.54. The %max in series [1] (setting [6]) came to 72%. In series [2] (read-out: EC50), the 50% effective concentration (EC50) turned out to be 234 nM. Also, the predicted hepatic clearance in series [4] was 11 mL/min/kg; in series [5], 59 mL/min/kg.
In the case of `Cc1cc(C)c2c(n1)sc1c(N3CCC3)ncnc12`, in series [3], the Kp came out at 6.49. Further, the %max in series [1] (setting [6]) was found to be 59%. Further, the figures for the predicted hepatic clearance in series [4] and in series [5] were 20 mL/min/kg and 64 mL/min/kg, respectively.

For orientation: EC50 means the concentration at which the effect is half-maximal. In general, Kp refers to the ratio of the level in a tissue or fluid to that in plasma or blood.
